According to the EternaBench riboswitch data:

System: MS2 coat protein
Experiment: apparent Kd, MS2 coat protein; higher = weaker binding; RNA-MaP array; FMN 200 µM where present
Method in brief: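 Stalled E. coli RNA polymerase produced the designs on Illumina sequencing-chip clusters. SNAP-549-labelled MS2 coat protein was added from 0.7 or 1.5 nM, doubling to 3 µM, without and then with constant ligand, in 100 mM Tris-HCl pH 7.5, 80 mM KCl, 4 mM MgCl2, BSA, DTT, yeast tRNA and Tween-20. The apparent Kd is the median of filtered per-cluster fits of green signal normalised to red-channel RNA signal and control-cluster median Fmax.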

[1] = designed as: OFF switch for flavin mononucleotide, no ligand
[2] = ligand present: flavin mononucleotide, designed as: OFF switch for flavin mononucleotide
[3] = designed as: ON switch for flavin mononucleotide, no ligand
[4] = ligand present: flavin mononucleotide, designed as: ON switch for flavin mononucleotide

Sequence | apparent Kd [1] [nM] | apparent Kd [2] [nM] | apparent Kd [3] [nM] | apparent Kd [4] [nM]
UAGGGAGGAGGGAGGGAGACAUGAGGAUCACCCAUGUAAUGUCAGGAUAUUCUCAUAUUAUAUUAGGAGAAGGGAUACAUAUCU | 49.7 | 24.7 |  | 
UAUGUGUCAGGAUAUUGUUAAUUUAGUUGUUUGUAUUAGUUCGAGAAGGGACAUGAGGAUCACCCAUGUUGUUU | 31.9 |  |  | 
CGCGGUACUUAGGUACCACACAUGAGGAUCACCCAUGUAUCACAGGAUAUGCAUGAUAUAUUCAGGCAGAAGGGUGAUCUUACC |  |  | 37.8 | 99.4
CUAGUUGUCGCAGGAUAUGCCCGCUGGUUGGAGGCAGAAGGGUGACACCAAAUAUUAUACAUGAGGAUCACCCAUGUCGCCAAC |  |  | 17.9 | 19.3
CGUCCGUGGGUAGUGAUCGUACAUGAGGAUCACCCAUGUGAGAAGGAUAUGCAUGCACAUGGACAGCAGAAGGUCUCAUAACAA | 69.4 | 353 |  | 
AGAUGUACCUAGGAUAUCCGUCUUAUUGGACUAGGAGAAGGAGGUACAUGAGGAUCACCCAUGUAUGACUCCUG | 11.5 | 14 |  | 
UGGAUGGUAUGAGGAUAUGCGCGCGAAACGUGCGCAGAAGGCAUGUCAAUAGACAUGAGGAUCACCCAUGUAUUAUCCAUCCAA |  |  | 140 | 12.5
UCAUACAUUCGAGGAUAUCGGUGAUAACUCAAACGAGAAGGCGAUUUAAAACAUAAUGCUGUAGACAUGAGGAUCACCCAUGUA |  |  | 476 | 182
CCUAAGAAAGGAUAUACACCGGUGGGCCGCUGAAUUCAGCAACAUGAGGAUCACCCAUGUAGAAGGUUUAUGGG | 75.2 | 270 |  | 
UAUAUAUAGUAAGGAUAUGUAUAUAUUAUAUAAACAGAAGGUACUGACAUGAGGAUCACCCAUGUUUUAGUGUGGGCAUGUAGA | 67.8 | 98.9 |  | 
AAGAUACAUGAGGAUCACCCAUGUGAGGAUAUGUGUAUCCCUAAAAAAGUGUGGGACCACAGAAGGUACUUGGA | 61.7 | 55.4 |  | 
UGUCGGAGCAGAGGAUAUUACAUGAGGAUCACCCAUGUAUGAACCAAUAGUUGGAAACAGCAAUGUAAGAAGGCUGCUCCGACA | 11.5 | 94.6 |  | 
AAUUACAUGUAGAAGGUACUUAAUUAAGUGUUGUAAGGAUAUACCAAUUUAUUAGAUUUAAAGAUACAUGAGGAUCACCCAUGU |  |  | 12.1 | 9.76
AGUGCGUAUGUGAGGAUAUGCUGGUCCUUGGAUCAGCAGAAGGCACAUGAGGAUCACCCAUGUGGUGUCGUACU | 253 | 27.2 |  | 
UGCCAUUACAUGAGGAUCACCCAUGUUCGCUAUGCGGGCUCGCAGGAUAUCCUCGCAGAUAAAGAGGAGAAGGGUGAUCCCGAC |  |  | 48 | 28.9
AUUUAUGGCCAGAAGGACAUGAGGAUCACCCAUGUAGGAUAUGGACGAUUUUACUCGGCGGUUUGUUAAGGAAGCACCGGCGGU |  |  | 7.76 | 6.08
AGCUGGUGACAGCAUCCAUCAAAACAUGAGGAUCACCCAUGUAGAAGGCUGUACGGUUACCGUACAGAGGAUAUACAAUGAUGG | 7.61 | 9.36 |  | 
AACGAGCAAGAUUAUUAUGAAUAAACAUGAGGAUCACCCAUGUAGGAUAUGCAGUGGAAUACACUGCAGAAGGACAAAAGCUCG | 6.49 | 12.9 |  | 
GGCGGCGCGGGCCACCGCAAAACCAGAAGGACAUGAGGAUCACCCAUGUAACAAAACAGGGCGGUGUAGGAUAUGGCAGACCCG | 14.2 | 25 |  | 
AUUUUAUAACAAGGAUAUACUAAACAUGAGGAUCACCCAUGUAAUAUUAUGAGUGAGAGAGAGAAGUAGAAGGUGUAUUAUUUU | 102 | 128 |  | 
AUGUUACAUGAGGAUCACCCAUGUCAGGAUAUCUAUCAUAGCAUAGAAAUAUGCGGGUAGAGAAGGGACUAUCC | 15.4 | 13.8 |  | 
AACGCGUCAGGAUAUGCCAUAAAUUACCUAGUACGACCAUAGCAGAAGGGACAUGAGGAUCACCCAUGUAAAUA | 40.5 | 28.3 |  | 
UAUAUAUAGUAAGGAUAUGUAAUUAUUUGAUAAACAGAAGGUACUGACAUGAGGAUCACCCAUGUUUUAGUGUGGGCAUGUAGA | 88.2 | 138 |  | 
CUUUUUUUUGUGAGGAUAUACUGUUAUUAAAGUUAGUAGAAGGUACAUGAGGAUCACCCAUGUUAAUUACUCUA | 14.1 | 14.9 |  | 
GGAAAUCAUGUAGGAUAUGCAUGGCGAAGCUACGCAGAAGGACAUGAGGAUCACCCAUGUUAGAGCGUCCGAGAAAGGAUGCAA | 43.2 | 250 |  | 
GCGUCAGAAUUAAUUGUGACAGGCAGAAGGCUAUAUCUUAUGUCAGACAUGAGGAUCACCCAUGUAGAGGAUAUGCAGUUACAC | 10.6 | 17.9 |  | 
CGUGUCGCAUGAGGAUAUGGUCAGCUUUGCUGACCAGAAGGCAUGUCAAUAGACAUGAGGAUCACCCAUGUAGUAAAGACACGA |  |  | 416 | 33.9
AUAAUGAGAGGAUAUACAUGAGGAUCACCCAUGUUAUUAUCACGGCGAGCUCCAUUACGUAGAAGGCUCAUUUA | 16.5 | 44.7 |  | 

Sequence | apparent Kd [1] [nM] | apparent Kd [2] [nM] | apparent Kd [3] [nM] | apparent Kd [4] [nM]
CAGGAUAGAGGAUAUACAUAGAUACAGGUUCAUGUAAUCCUACAUGAGGAUCACCCAUGUAGAAGGCUAUCCUG | 15 | 43.3 |  | 
UAUUGAGCAGGAUAUUAACGGGUUUACAUGAGGAUCACCCAUGUGGUCCCGUGUUAGCUAUAAGAAGGGCUGAUGA | 35.5 | 120 |  | 
CGUAGGAUCCAGAAGGCAUGUACAUGAGGAUCACCCAUGUCAAUAGACAUGAGGAUAUGGAUCCUACGAAAAGUGCGAAAGCAC |  |  | 10.5 | 4.49
AAAGACAGACAUGAGGAUCACCCAUGUUACGAAGAUAAUGGGAGAAGGGCGAUUGCAAAGCAAUCGCAGGAUAUUCAUAUUGUC |  |  | 39.6 | 10.8
CCUAAGGAGACAGGAUAUAGCGUGGUGGCCGGGCUCCCACGGCGAGCGGCGCUAGAAGGGUCACUACAUGAGGAUCACCCAUGU |  |  | 11.2 | 11.6
CCAUGUUAGCAGGAUAUGCUAUUAAUCUUUUAUGCAGAAGGGCUUACAUGAGGAUCACCCAUGUAUUAAGUCAA | 14.1 | 47.8 |  | 
CGGCAAGUCGUAGGAUAUGGUGAUGUACAUGAGGAUCACCCAUGUCCGUCUUCUCUCACAAGAUGCCAGAAGGGCGACUUCCGG |  |  | 829 | 340
UCAUUUCUGUUAGGAUAUUAAAACAUGACGAUACAUGAGGAUCACCCAUGUUAAGAAGGAACAAAUACAUAUAAUGCAAUGUUC | 12.5 | 10.7 |  | 
GAGCCUAAUGAGAAGGUGUGUAUAAAUUAUAUACAAGGAUAUCGGUCGAGCGUGUUGACAUGAGGAUCACCCAUGUUGAGGCUU |  |  | 7.86 | 5.29
CCGGAAACGGGUAGCCUGACAUGAGGAUCACCCAUGUGAACCAAGGAUAUGGAUCCUAAUUGGAUCCAGAAGGUGGAAGGCUAC |  |  | 243 | 45.3
CUAGACAUAUCAGGAUAUCAUCGCGUGGAUUAACCCUGUGAUUACAUGAGGAUCACCCAUGUGCUUGAGAAGGGAUUACUAUUU | 35.7 | 145 |  | 
GCCAGGCAUGUAGGAUAUCCAUUGCGUCGCGUUGGAGAAGGGCAACACACAUGAGGAUCACCCAUGUGGUCACCCAUGUAGUGU | 489 | 524 |  | 
UACCCUUGUGAGAAGGCGCCGCAGAUUUUACGGCGAGGAUAUCACAUGAGGAUCACCCAUGUUCCUGAGCCUACAAGUGUGGGC | 338 | 313 |  | 
CGCUGGAACACAGGAUAUCGCACAUGCCUGAUCCAGUUAAUAUCACAUGAGGAUCACCCAUGUGGUGAGAAGGGUGUCAAGUUU | 27.1 | 47.2 |  | 
UCCCUGUGAGGAUAUCUCUUUGAGUGCGGCGAAUUCAGGUGGGAGAAGGCACAUGAGGAUCACCCAUGUAUUGC | 40.2 | 73 |  | 
CGGGAGUCAGGAUAUACGAACAUGUCGCCAGAUGUCAAGGUACAUGAGGAUCACCCAUGUAGAAGGGAGGAGAA | 91 | 54.3 |  | 
AUAUGAUAGAUAGGAUAUACUAUGGUUGAAUAUGUAGAAGGAUCAAUAGGGAAAUGUACAUGAGGAUCACCCAUGUUAUGGAUU |  |  | 32.9 | 31.3
GUUGGGUGUCAUGUCGCACAUGAGGAUCACCCAUGUAGGAGGUAGGAUAUCCACGAGAAACAAGCGGAGAAGGGCCAUUAGCGU | 27.9 | 31.3 |  | 
ACAUGAGGAUCACCCAUGUGACCACAAUGGCUGAUGUAACAACAGGAUAUUCGUGAAUAUCUAACGAAGAAGGGUUAUGACUGG | 71.4 | 65.2 |  | 
GCAAACAUGAGGAUCACCCAUGUCGGCUAUAAGUCCGCUCACAGAAGGGAUACGCCGGCAGGUGAUCAGGAUAUGUGGGCGCGC |  |  | 239 | 16.5
GUGGUCAGACAUGAGGAUCACCCAUGUGGAAUAAAUAACACACAGGAUAUGUAAUAUAAAAUAUAACAGAAGGGUGGAUUGGUG |  |  | 352 | 181
UUGUUACAUGAGGAUCACCCAUGUGAGGAUAUGGUUCGGUACUGUCAUGUCGCGUACUCCAGAAGGCACAUGUU | 97.1 | 303 |  | 
AUCAGCUCGUCAGGAUAUACGUCACUGCGUCAGCAGUAUGGUAAGAUCACAUGAGGAUCACCCAUGUAGAAGGGACGAGCUGAU | 62.2 | 663 |  | 
UUAAAUCGAAACAUGAGGAUCACCCAUGUGUUGUAAUUAAUAUAGGAUAUGUAUAUACUUUUAUAAUAGAAGGAUGAUAAUACU |  |  | 15.4 | 11.1
GUUUACCGAGGAUAUACAUGAGGAUCACCCAUGUUCCUAAUAAACAUCGGUUCAGCGUGUAGAAGGCGGACCUA | 22.5 | 53.9 |  | 
GGAUAGGACAGAGGAUAUAAGUGCUAGAGAUACUAGCAAAAUUUCCUCACAUGAGGAUCACCCAUGUAGAAGGCUGUCCUAUCG | 5.71 | 11.3 |  | 
CUGACGUCAGGAUAUCUGAUGUCUAACUUCGGUUAGACAUCAGAGAAGGGACAUGAGGAUCACCCAUGUCAGAG | 28.7 | 23.1 |  | 
